Results from publication PMC8680456 (Advanced therapeutics, 2021).

How the values were obtained:
RIP3 = experiment: Liver toxicity by RIP3 expression; details: mouse, in vivo
ABCA1 = ABCA1 and CD68 immunofluorescence in aortic roots; assay type: in vivo; details: LDLR KO mice, eight weeks of twice weekly injections, versus PBS control, n≥6
In short: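 LDLR KO male and female mice, obtained at 4 weeks, fed high-fat diet 14 weeks, then given tail-vein injections twice weekly for 8 weeks under isoflurane; PBS controls. Perfused with PBS and 2% paraformaldehyde; aortic roots sectioned. Blocked in TBST (0.1% Triton) with 10% horse serum 1 h RT; anti-CD68 (1:500) and anti-ABCA1 (1:1000) overnight 4 °C. Fluorescence pixel intensity quantified; two-factor ANOVA, Dunnett's vs PBS, n≥6.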

[1] = test system: cholesterol-laden macrophages; experiment: PA colocalization with cholesterol; assay type: cell-based; details: 32 μM LXR or PA epitope equivalents, 24 hours
[2] = Cleavage of niche-responsive LXR PAs; assay type: physicochemical; details: 1 mM PA, 37 °C
In short: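 Linker-bearing PAs at 1 mM in PBS. ROS-linked: 250 μM H2O2 + 50 μM CuSO4. NDEC-linked: 10 mM TCEP. SPDP-linked: 10 mM TCEP or 10 mM DTT. PBS-only controls. Incubated at 37 °C, 5% CO2; sampled at 24 h, 4 and 7 days; stored −20 °C. LC-MS: C18 UPLC column at 40 °C, electrospray 4.7 kV, capillary 350 °C, 150–2000 m/z, 120,000 resolution.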

O=C(O)Cc1cccc(OCCCN(Cc2cccc(C(F)(F)F)c2Cl)CC(c2ccccc2)c2ccccc2)c1 [LXR, GW3965]
liver toxicity by RIP3 expression (RIP3): Liver toxicity was observed | ABCA1 expression relative to number of CD68+ macrophages (ABCA1): significant increase in ABCA1 expression | confocal microscopy observation of cholesterol-laden macrophages [1]: appeared to be undergoing cell death

C16-VVAAEE-PEG4-K-PPPPP-K(Mtt) [ROS-LXR PA]
PA cleavage after 1 week ([2]; 250 μM H2O2 + 50 μM CuSO4 in PBS, 1 week, LC-MS): completely cleaved

C16-VVAAEE-PEG4-NDEC-K(LXR) [NDEC-LXR PA]
PA cleavage by day 4 ([2]; 10 mM TCEP in PBS, day 4, LC-MS): complete cleavage
